Laboratory results taken from ChEMBL document CHEMBL1121715, “New antiarrhythmic agents. 4. 1'-(Aminoalkyl)-1,2,3,4-tetrahydronaphthalene-1-spiro-3'-pyrrolidine-2',5'-dione derivatives” (J Med Chem, 1981).
Several values for one entry are separate records, joined by “and”; a condition that tells them apart may be missing. Identical values can stand only once.

Columns and labels:
Canis familiaris [1] = species: Canis familiaris; experiment: The dose at which toxicity was measured.; assay type: organism-based, Canis lupus familiaris; settings: dog, in vivo
Outline: (§1)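 Adult female dogs (6.7–14.5 kg) had two-stage ligation of the left anterior descending coronary artery the day before testing. After control ventricular rate, % ectopic beats and mean arterial pressure were recorded, the drug (HCl salt, isotonic solution) was infused iv without anesthesia at 0.1, 0.5 or 1.0 (mg/kg)/min, mostly 0.5. Infusion continued until the arrhythmia was abolished or cardiovascular/CNS toxicity appeared. Cumulative dose is given in mmol/kg; toxicity included convulsion and P-R prolongation ≥25%.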

Canis familiaris [2] = species: Canis familiaris; experiment: Toxicity of blood level was measured; assay type: organism-based, Canis lupus familiaris; settings: dog, in vivo
Outline: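 In coronary-ligated conscious dogs under iv infusion, blood was sampled at toxicity. Drug was extracted with methylene chloride at pH 10.3 (ammonium citrate/ammonia) with another analogue as internal standard, then derivatized with heptafluorobutyrylimidazole. Assay was GC-FID on 3% JXR, quantified from drug/internal standard peak-height ratio against standard curves; results in μmol/mL.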

Canis familiaris [3] = species: Canis familiaris; experiment: Toxicity of the compound; assay type: organism-based, Canis lupus familiaris; settings: dog, in vivo; outline: as §1
Canis familiaris [4] = species: Canis familiaris; experiment: Blood level was measured in […] at 0.017 dose.; assay type: functional, Canis lupus familiaris
Canis familiaris [5] = experiment: Blood level was measured in anesthetized dog at 0.029 dose.; assay type: functional, Canis lupus familiaris
Canis familiaris [6] = experiment: % ectopic beats was measured in anesthetized dog at 0.005 dose.; assay type: functional, Canis lupus familiaris, Heart; settings: in the assay text read “unanesthetized” for “anesthetized”
Outline: (§2)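 Adult female dogs (6.7–14.5 kg) had the left anterior descending coronary artery ligated in two stages the day before testing. Dogs were unanesthetized. Ectopic beats (% of ventricular rate) and mean arterial pressure were read at maximal antiarrhythmic effect against the cumulative dose.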

Canis familiaris [7] = experiment: % ectopic beats was measured in anesthetized dog at 0.017 dose.; assay type: functional, Canis lupus familiaris, Heart; settings: in the assay text read “unanesthetized” for “anesthetized”; outline: as §2
Canis familiaris [8] = experiment: % ectopic beats was measured in anesthetized dog at 0.021d ose.; assay type: functional, Canis lupus familiaris, Heart; settings: in the assay text read “unanesthetized” for “anesthetized”; outline: as §2
Canis familiaris [9] = experiment: % ectopic beats was measured in anesthetized dog at 0.026 dose.; assay type: functional, Canis lupus familiaris, Heart; settings: in the assay text read “unanesthetized” for “anesthetized”; outline: as §2
Canis familiaris [10] = experiment: % ectopic beats was measured in anesthetized dog at 0.029 dose.; assay type: functional, Canis lupus familiaris, Heart; settings: in the assay text read “unanesthetized” for “anesthetized”; outline: as §2
Canis familiaris [11] = experiment: % ectopic beats was measured in anesthetized dog at 0.042 dose.; assay type: functional, Canis lupus familiaris, Heart; settings: in the assay text read “unanesthetized” for “anesthetized”; outline: as §2
Canis familiaris [12] = experiment: MABP value was measured in anesthetized dog at 0.005 dose.; assay type: functional, Canis lupus familiaris; settings: in the assay text read “unanesthetized dog” for “anesthetized dog”; outline: as §2
Canis familiaris [13] = experiment: MABP value was measured in anesthetized dog at 0.017 dose.; assay type: functional, Canis lupus familiaris; settings: in the assay text read “unanesthetized dog” for “anesthetized dog”; outline: as §2
Canis familiaris [14] = experiment: MABP value was measured in anesthetized dog at 0.021d ose.; assay type: functional, Canis lupus familiaris; settings: in the assay text read “unanesthetized dog” for “anesthetized dog”; outline: as §2
Canis familiaris [15] = experiment: MABP value was measured in anesthetized dog at 0.026 dose.; assay type: functional, Canis lupus familiaris; settings: in the assay text read “unanesthetized dog” for “anesthetized dog”; outline: as §2
Canis familiaris [16] = experiment: MABP value was measured in anesthetized dog at 0.029 dose.; assay type: functional, Canis lupus familiaris; settings: in the assay text read “unanesthetized dog” for “anesthetized dog”; outline: as §2
Canis familiaris [17] = experiment: MABP value was measured in anesthetized dog at 0.042 dose.; assay type: functional, Canis lupus familiaris; settings: in the assay text read “unanesthetized dog” for “anesthetized dog”; outline: as §1
Canis familiaris [18] = species: Canis familiaris; experiment: (§3) The dose at which toxicity was measured; assay type: organism-based, Canis lupus familiaris; parameters: unit: mmol/kg; settings: dog, in vivo; outline: as §1
Canis familiaris [19] = experiment: Ventricular rate was measured in anesthetized dog at 0.005 dose; assay type: functional, Canis lupus familiaris, Heart; settings: in the assay text read “unanesthetized dog” for “anesthetized dog”; outline: as §1
Canis familiaris [20] = experiment: Ventricular rate was measured in anesthetized dog at 0.021 dose; assay type: functional, Canis lupus familiaris, Heart; settings: in the assay text read “unanesthetized dog” for “anesthetized dog”; outline: as §1
Canis familiaris [21] = experiment: Ventricular rate was measured in anesthetized dog at 0.029 dose; assay type: functional, Canis lupus familiaris, Heart; settings: in the assay text read “unanesthetized dog” for “anesthetized dog”; outline: as §1
Canis familiaris [22] = experiment: Ventricular rate was measured in anesthetized dog at 0.042 dose; assay type: functional, Canis lupus familiaris, Heart; settings: in the assay text read “unanesthetized dog” for “anesthetized dog”; outline: as §1
Canis familiaris [23] = experiment: Ventricular rate was measured in anesthetized dog at given 0.017 dose; assay type: functional, Canis lupus familiaris, Heart; settings: in the assay text read “unanesthetized” for “anesthetized”
Outline: (§4)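 Adult female dogs (6.7–14.5 kg) had ventricular arrhythmias from two-stage ligation of the left anterior descending coronary artery the day before. Ventricular rate (bpm) was read at maximal antiarrhythmic effect against cumulative dose.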

Canis familiaris [24] = experiment: Ventricular rate was measured in anesthetized dog at 0.026 dose; assay type: functional, Canis lupus familiaris, Heart
Mus musculus [25] = species: Mus musculus; experiment: Percentage toxicity measured as ataxia.; assay type: organism-based; settings: in vivo
Outline: (§5)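 Mice (groups of 10) were dosed sc with drug in 0.9% saline and watched for 20 min for overt toxicity (ataxia, convulsions, loss of righting reflex, death) before chloroform exposure.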

[26] = Percentage toxicity measured as death of mice.; assay type: organism-based; parameters: concentration or dose not given beside the values; settings: mouse, in vivo; read-out: Death
Mus musculus [27] = species: Mus musculus; experiment: Percentage toxicity measured as loss of righting reflex.; assay type: organism-based; settings: in vivo; outline: as §5
Mus musculus [28] = experiment: Protection against chloroform induced arrhythmias was measured in mice after sc administration at given dose.; assay type: functional; settings: Mus musculus, sc; read-out: ED50
Outline: (§6)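 Groups of 10 unanesthetized mice got sc injection of drug in 0.9% saline. After 20 min observation they were placed one by one in chloroform-vapor-saturated air. When breathing stopped, the thorax was opened and the heart inspected by eye; coordinated ventricular contractions counted as protected.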

Mus musculus [29] = experiment: Protection against chloroform induced arrhythmias in mice after subcutaneous administration at 100 mg/kg dose.; assay type: functional; outline: as §6
Mus musculus [30] = species: Mus musculus; experiment: Percentage toxicity measured as convulsions.; assay type: organism-based; settings: in vivo; outline: as §5
Canis familiaris [31] = species: Canis familiaris; experiment: MABP value was measured in […] at 0.084 dose; assay type: functional, Canis lupus familiaris; outline: as §1
Canis familiaris [32] = experiment: Blood level was measured in anesthetized dog at 0.042 dose; assay type: functional, Canis lupus familiaris
Canis familiaris [33] = experiment: Blood level was measured in anesthetized dog at 0.084 dose; assay type: functional, Canis lupus familiaris
Canis familiaris [34] = species: Canis familiaris; experiment: as §3; assay type: organism-based, Canis lupus familiaris; settings: dog, in vivo; outline: as §1
Canis familiaris [35] = experiment: % ectopic beats was measured in anesthetized dog at 0.038 dose; assay type: functional, Canis lupus familiaris, Heart; settings: in the assay text read “unanesthetized” for “anesthetized”; outline: as §2
Canis familiaris [36] = experiment: MABP value was measured in anesthetized dog at 0.038 dose; assay type: functional, Canis lupus familiaris; settings: in the assay text read “unanesthetized dog” for “anesthetized dog”; outline: as §2
Canis familiaris [37] = experiment: MABP value was measured in anesthetized dog at 0.042 dose; assay type: functional, Canis lupus familiaris
Canis familiaris [38] = experiment: MABP value was measured in anesthetized dog at 0.056 dose; assay type: functional, Canis lupus familiaris; settings: in the assay text read “unanesthetized dog” for “anesthetized dog”; outline: as §1
Canis familiaris [39] = species: Canis familiaris; experiment: Nature of toxicity was expressed; convulsion; assay type: organism-based, Canis lupus familiaris; settings: dog, in vivo; outline: as §1
Canis familiaris [40] = experiment: Ventricular rate was measured in anesthetized dog at 0.038 dose; assay type: functional, Canis lupus familiaris, Heart; settings: in the assay text read “unanesthetized dog” for “anesthetized dog”; outline: as §1
Canis familiaris [41] = experiment: Ventricular rate was measured in anesthetized dog at 0.042d dose; assay type: functional, Canis lupus familiaris, Heart; settings: in the assay text read “unanesthetized dog” for “anesthetized dog”; outline: as §1
Canis familiaris [42] = experiment: Ventricular rate was measured in anesthetized dog at 0.056 dose; assay type: functional, Canis lupus familiaris, Heart; settings: in the assay text read “unanesthetized dog” for “anesthetized dog”; outline: as §1
Canis familiaris [43] = experiment: Ventricular rate was measured in anesthetized dog at 0.084 dose; assay type: functional, Canis lupus familiaris, Heart; settings: in the assay text read “unanesthetized” for “anesthetized”; outline: as §4
Canis familiaris [44] = experiment: % ectopic beats was measured in unanesthetized dog at 0.056 dose
Canis familiaris [45] = experiment: % ectopic beats was measured in unanesthetized dog at 0.084 dose
Canis familiaris [46] = experiment: MABP value was measured in anesthetized dog at 0.21+/-0.19 dose.; assay type: functional, Canis lupus familiaris
Canis familiaris [47] = experiment: Ventricular rate was measured in anesthetized dog at 0.21+/-0.19 dose; assay type: functional, Canis lupus familiaris, Heart; settings: in the assay text read “unanesthetized” for “anesthetized”; outline: as §4
Canis familiaris [48] = experiment: % ectopic beats was measured in anesthetized dog at 0.21+/-0.19 dose; 4+/-3; assay type: functional, Canis lupus familiaris, Heart
Mus musculus [49] = experiment: Ataxia was measured in mice after sc administration at given dose.; assay type: functional
Outline: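 Mice in groups of 10 received drug sc in 0.9% saline and were watched 20 min for overt toxicity before chloroform exposure. At least three doses were given.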

Work on `CCN(CC)CCCCN1C(=O)CC2(CCCc3ccc(O)cc32)C1=O` (stereo not drawn) yielded a Cumulative dose (Canis familiaris [1]) of 0.063, a Blood level (Canis familiaris [2]) greater than 28 µM and a Blood level (Canis familiaris [3]) of 0.01 uM ml-1. The Blood level (Canis familiaris [4]) was 0.016 uM ml-1, the Blood level (Canis familiaris [5]) was 0.007 uM ml-1 and the Etopic beats (Canis familiaris [6]) was 2%. For the same compound, the Etopic beats (Canis familiaris [7]) was 2%, the Etopic beats (Canis familiaris [8]) was 0% and the Etopic beats (Canis familiaris [9]) was 0%. For the same compound, the Etopic beats (Canis familiaris [10]) was 0%, the Etopic beats (Canis familiaris [11]) was 0% and the MABP (Canis familiaris [12]) was 80 mmHg. The MABP (Canis familiaris [13]) was 95 mmHg, the MABP (Canis familiaris [14]) was 70 mmHg and the MABP (Canis familiaris [15]) was 90 mmHg. The MABP (Canis familiaris [16]) was 90 mmHg, the MABP (Canis familiaris [17]) was 100 mmHg and the Cumulative dose (Canis familiaris [18]) was > 0.058 and > 0.126. For the same compound, the Ventricular rate (Canis familiaris [19]) was 162 beats min-1, the Ventricular rate (Canis familiaris [20]) was 168 beats min-1 and the Ventricular rate (Canis familiaris [21]) was 141 beats min-1. The Ventricular rate (Canis familiaris [22]) was 147 beats min-1, the Ventricular rate (Canis familiaris [23]) was 153 beats min-1 and the Ventricular rate (Canis familiaris [24]) was 132 beats min-1. For the same compound, the Ataxia (Mus musculus [25]) was 0%, the mortality [26] was 0% and the “Loss of righting reflex” value (Mus musculus [27]) was 0%. For the same compound, the ED50 (Mus musculus [28]) was 130 µmol/kg, the Protection (Mus musculus [29]) was 100% and the Convulsion (Mus musculus [30]) was 0%.
With `CC(C)Oc1ccc2c(c1)C1(CCC2)CC(=O)N(CCCN(C)C)C1=O` (stereo not drawn) the MABP (Canis familiaris [31]) was 125 mmHg, the Blood level (Canis familiaris [32]) was 0.013 uM ml-1 and the Blood level (Canis familiaris [33]) was 0.021 uM ml-1. It also gave a Cumulative dose (Canis familiaris [34]) of 0.066, an Etopic beats (Canis familiaris [35]) of 2% and an MABP (Canis familiaris [36]) of 75 mmHg. The MABP (Canis familiaris [37]) was 90 mmHg and 100 mmHg, the MABP (Canis familiaris [38]) was 110 mmHg and the Cumulative dose (Canis familiaris [18]) was 0.077 and 0.133. For the same compound, the Nature (Canis familiaris [39]) was “convulsion”, the Ventricular rate (Canis familiaris [40]) was 120 beats min-1 and the Ventricular rate (Canis familiaris [22]) was 165 beats min-1. The Ventricular rate (Canis familiaris [41]) was 150 beats min-1, the Ventricular rate (Canis familiaris [42]) was 171 beats min-1 and the Ventricular rate (Canis familiaris [43]) was 138 beats min-1. For the same compound, the Ataxia (Mus musculus [25]) was 100%, the mortality [26] was 0% and the “Loss of righting reflex” value (Mus musculus [27]) was 10%. It also gave a Protection (Mus musculus [29]) of 50%, a Convulsion (Mus musculus [30]) of 0% and an Ectopic beats (Canis familiaris [44]) of 5%. The Ectopic beats (Canis familiaris [45]) was 15%.
`CCN(CC)CC(=O)Nc1c(C)cccc1C` [LIDOCAINE] showed an MABP (Canis familiaris [46]) of 101 mmHg, a Cumulative dose (Canis familiaris [1]) of 0.27 and a Ventricular rate (Canis familiaris [47]) of 133 beats min-1. The Ataxia (Mus musculus [25]) was 100%, the mortality [26] was 0% and the “Loss of righting reflex” value (Mus musculus [27]) was 100%. It also gave an ED50 (Mus musculus [28]) of 260 µmol/kg, a Protection (Mus musculus [29]) of 100% and a Convulsion (Mus musculus [30]) of 100%. For the same compound, the Etopic beats (Canis familiaris [48]) was 4% and the ED50 (Mus musculus [49]) was 180 µmol/kg.
